# Screens deposited in PubChem BioAssay by The Scripps Research Institute Molecular Screening Center.
# An excerpt weighted towards active compounds, which were near 3.2% of everything screened.
# rCAG binder = binders of r(CAG) RNA repeats, primary screen, biochemical, fluorescence; r(CAG) RNA repeat, TO-PRO-1 dye displacement fluorescence; inhibition, % at 3 µM; 370,000 compounds, 1.3% hits; AID 651821, 2012;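 active means inhibition above the plate cutoff, the mean of all test compounds on that plate plus 3 SD, cut at about 35% in these data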;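 further: higher means more dye released from RNA so lower well fluorescence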
# LEDGF integ inh = blockers of LEDGF/p75-dependent integrase strand transfer – biochemical, TR-FRET, high throughput, primary screen | HIV-1 integrase (with human LEDGF/p75) | TR-FRET IN-LEDGF/p75 DNA integration, Eu/Cy5 | inhibition, % at 3.7 µM | 370,000 compounds, 0.64% hits | AID 743269, 2014;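 active means inhibition above the screen-wide mean plus 3 SD, cut at about 13% in these data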;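 further: signal is the Cy5 over europium emission ratio at 671 and 618 nm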
# DAGLB inhibitor = DAGLB lipase inhibitors, primary screen, biochemical, fluorescence, HTS; Diacylglycerol lipase-beta (Homo sapiens), Q8NCG7; inhibition, % at 5.17 µM; HEK293T DAGLB membrane lysate, EnzChek fluorogenic substrate; AID 504411, 2011; 340,000 compounds, 0.059% hits; in the data active means inhibition above about 34%
# HTRA1 inh = HTRA1 serine protease inhibitors, primary screen, biochemical, fluorescence polarization, HTS. Q92743. recombinant HTRA1, FP-rhodamine activity-based probe. inhibition, % at 5.96 µM. 340,000 compounds, 0.5% hits. AID 504803, 2011; in the data active means inhibition above about 36%
# ABHD4 inh = ABHD4 inhibitors, primary screen, biochemical, fluorescence polarization, mouse; purified mABHD4, FP-Rh probe fluorescence polarization; 370,000 compounds, 0.54% hits; inhibition, % at 8.92 µM;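 active means inhibition exceeding the mean over every tested compound plus 3 SD, cut at about 30% in these data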
# Target sequence (Q8VD66 whole entry, looked up): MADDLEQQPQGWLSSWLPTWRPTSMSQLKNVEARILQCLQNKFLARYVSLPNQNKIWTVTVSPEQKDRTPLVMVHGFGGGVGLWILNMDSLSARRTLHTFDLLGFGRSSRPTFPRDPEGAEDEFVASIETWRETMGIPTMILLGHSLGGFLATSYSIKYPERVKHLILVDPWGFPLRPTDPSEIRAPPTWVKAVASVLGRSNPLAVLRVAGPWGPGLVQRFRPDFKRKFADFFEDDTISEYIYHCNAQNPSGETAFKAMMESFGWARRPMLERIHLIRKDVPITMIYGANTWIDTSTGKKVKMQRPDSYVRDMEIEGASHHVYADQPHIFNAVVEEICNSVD
#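 Assay system: wild-type mouse ABHD4 protein; compound: single nominal dose of 8.92 µM, 0.89% DMSO final; schedule: 45 min + 60 min at 25 °C; measured by: FP readout, ex 525 nm / em 598 nm; evaluation: % inhibition of FP-Rh probe binding versus controls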
# PRMT1 inh = PRMT1 methyltransferase inhibitors, primary screen, biochemical, fluorescence polarization. Protein arginine N-methyltransferase 1 (Homo sapiens), Q99873. 370,000 compounds, 1.3% hits. recombinant PRMT1, activity-based probe fluorescence polarization. inhibition, % at 2.79 µM;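 active means inhibition above about 21% made by adding two undisclosed values, limit read from the data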
# PRMT1 confirm = PRMT1 methyltransferase inhibitors, confirmation, biochemical, fluorescence polarization, triplicate; recombinant His-PRMT1, activity-based probe fluorescence polarization; 3,300 compounds, 42% hits; shares compounds with PRMT1 inh; inhibition, % at 2.79 µM;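 active means mean inhibition across replicates above the hit cutoff derived for the earlier primary screen, cut at about 22% in these data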
# Numbers stand for hits; n = inactive; x = no result shown.
SMILES,rCAG binder,LEDGF integ inh,DAGLB inhibitor,HTRA1 inh,ABHD4 inh,PRMT1 inh,PRMT1 confirm
N#CCc1c(C#N)c(N)nc(N2CCN(C=O)CC2)c1C#N,n,n,n,n,n,35.5,n
O=C(Cc1ccccc1)Nc1cccc(N2C(=O)C=CC2=O)c1,n,n,n,n,n,96.3,94.8
COc1ccc(/C=C/CN2CCC(n3nccc3NC(=O)C3CC3)CC2)cc1,n,n,n,n,n,n,x
Nc1cc(=O)n(Cc2ccccc2)c(=O)n1-c1ccc(F)cc1,n,n,n,n,n,n,x
N#C/C(=C\c1ccc(OCc2ccccc2)cc1)C(=O)Nc1nc2c(s1)CCN(Cc1ccccc1)C2,n,n,n,n,n,n,x
CCCN=Cc1sc2ccc(OCC)cc2c1O,n,n,n,n,n,88,29
COc1cc(OC)c(C2CC(=O)N3CN(C)CSC3=C2C#N)cc1OC (configuration not stated),n,n,n,n,n,42,77
C=CCn1c(SCC(C)=O)nc2scc(-c3ccco3)c2c1=O,n,n,n,n,n,49.4,22.3
OC(c1ccc(Cl)c(F)c1)c1ncc(-c2ccc(F)cc2)[nH]1 (configuration not stated),n,n,x,x,n,n,x
Cc1nc(SCC(=O)c2ccccc2)n[nH]1,n,n,n,n,n,54.3,43.4
COCC(=O)Nc1nc(-c2ccc(C)cc2)c(C)s1,n,n,n,n,n,n,x
CCN1CCc2c(sc(NC(=O)Nc3ccc(Cl)c(Cl)c3)c2C(N)=O)C1,n,n,n,n,n,45,n
Cc1onc(-c2ccccc2Cl)c1C(=O)NCC(=O)O,n,n,n,n,n,n,x
Cc1cc(-c2ccc(C)c(S(=O)(=O)NCCCN3CCCCCC3)c2)on1,n,n,n,n,n,n,x
FC(F)(F)c1cccc(-c2cc3nc(NC4CCCCC4)ccn3n2)c1,n,n,x,x,n,n,x
O=C1CN(C(=O)c2ccccc2)C(c2ccccc2)c2cc(Cl)ccc2N1 (configuration not stated),n,n,n,n,n,n,x
Fc1ccc(F)c(C2=NNC(=NCC3CCCO3)SC2)c1 (configuration not stated),n,n,n,n,n,37.6,n
COc1cccc2c1OC1(C)CC2NC(=O)N1Cc1ccccc1 (configuration not stated),n,n,n,n,n,n,x
O=C(NN1C(=O)C2C3C=CC(O3)C2C1=O)c1cccc(Br)c1 (configuration not stated),n,n,n,n,n,40.3,n
COCCN(C(=S)Nc1c(C)cc(C)cc1C)C(C)c1cccnc1 (configuration not stated),n,n,n,n,n,74.2,63.2
CCC(CC)c1nn2c(N)c(/C=C3\C=Nc4ccccc43)c(=O)nc2s1,n,n,n,n,n,n,x
CCOC(=O)[C@]12CCC=C1N(Cc1cccc3ccccc13)C(=O)[C@H](CC(=O)N1CCC(c3ccccc3)CC1)C2,n,n,x,x,n,n,x
CCC1(O)C(=O)OCc2c1cc1n(c2=O)Cc2cc3cc(O)ccc3nc2-1 (configuration not stated),n,n,n,n,n,28.5,30.7
CCOC(=O)c1c(-c2ccco2)csc1NC(=O)COC(=O)c1cnccn1,n,n,n,n,n,25.3,n
O=C(NC(=S)NC1CCSC1=O)c1cccs1 (configuration not stated),n,n,n,n,n,36,n
SMILES,rCAG binder,LEDGF integ inh,DAGLB inhibitor,HTRA1 inh,ABHD4 inh,PRMT1 inh,PRMT1 confirm
N#CC1=C2SCN(c3ccccc3)CN2C(=O)CC1c1c(Cl)cccc1Cl (configuration not stated),n,n,n,n,n,52,55
C=C(C)c1cccc(C(C)(C)NC(=O)Nc2ccc(OC)nc2)c1,n,n,n,n,n,25.0,n
COc1ccc(C=C2c3ccccc3C(=O)c3ccccc32)c(OC)c1,n,n,n,n,n,n,x
Cn1c2c(c(=O)[nH]c1=O)C(c1ccc(O)cc1)C1=C(N2)c2ccccc2C1=O (configuration not stated),n,n,x,x,n,n,x
COc1cccc(C2CC(=O)N3CN(c4cccc(Cl)c4C)CSC3=C2C#N)c1OC (configuration not stated),n,n,n,n,n,29,54
COc1ccc(NS(=O)(=O)c2cc(NC(=O)CCc3ccc(OC)c(OC)c3)ccc2N2CCOCC2)cc1,n,n,n,n,n,n,x
Oc1ccc(CNc2cccc(F)c2)c2cccnc12,x,n,x,x,n,63,48
CCn1nc(C)cc1C(=O)NC1CC(C)(C)Cc2c1cnn2-c1cccc(F)c1 (configuration not stated),n,n,n,n,n,n,x
Cc1cccc(NCc2nc(SCC(=O)Nc3ccccc3Br)n[nH]2)c1,n,n,n,n,n,n,x
CC(=O)Nc1cc(-c2ccccc2N(C)C)cn2c(-c3ccc(S(C)(=O)=O)cc3)cnc12,n,n,x,x,n,107.3,n
COC1=CC(=O)C=C(OC)C1=O,n,n,n,n,n,56,54
C(=Cc1c[nH]c2ccccc12)c1nccc2ccccc12,n,n,n,n,n,52,n
COc1ccc(C(=O)NC(=S)NC2CCSC2=O)cc1 (configuration not stated),n,n,n,n,n,29,n
OCCN1CCN(CC(O)COc2ccc(-c3ccccc3)cc2)CC1 (configuration not stated),n,n,n,n,n,n,x
CN(C)S(=O)(=O)c1ccc(C(=O)OCC(=O)Nc2cccnc2Cl)cc1,n,n,n,n,n,n,x
CSC1=NSC2=NC(=O)/C(=C/c3coc4ccccc4c3=O)C(=N)N12,n,n,n,n,n,n,x
C[C@H](CO)N1C[C@H](C)[C@@H](CN(C)C(=O)c2cccnc2)Oc2ncc(Br)cc2C1=O,n,n,n,n,n,n,x
CCOc1ccc(C(=O)NC(C)(C)CC)cc1,n,n,n,n,n,n,x
O=C(O)c1ccc(S(=O)(=O)Cc2ccccc2)cc1,n,n,n,n,n,24.9,n
COc1cc(C2CC(=O)N3CN(c4ccccc4C)CSC3=C2C#N)cc(OC)c1OC (configuration not stated),n,n,x,x,n,38,46
CSc1ccc(C(=S)N2CCN(C)CC2)cc1,n,n,n,n,n,n,x
